Compound activity (PubChem)
Shown are actives, neighbours in structure and some others; about 2.3% of the full set was active somewhere.
ERp5 block – blocks human ERp5 reductase activity on insulin. inhibition, % at 9.99 µM. 350,000 compounds, 0.05% hits. ERp5 insulin aggregation, absorbance 650 nm, 90 min. AID 651711;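 active means mean replicate inhibition above about 25%, with every replicate also reaching it, limit read from the data, passing the limit was not always enough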
CFTR F508del cor – CFTR F508del correction in bronchial cells; CFBE cells, YFP halide quenching; stimulated with forskolin plus potentiator P3; % fluorescence drop versus neutral controls; activity (quench increase), % at 7.58 µM; 350,000 compounds, 0.36% hits; AID 720511;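 active means mean added fluorescence quench of at least 8% versus neutral control, with both replicates also reaching 8%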;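 further: cells transiently co-express mutant CFTR-F508del with the halide-sensitive YFP; corrector assay measuring rescue of mutant channel to the surface after 24 h compound exposure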
PDI inh – inhibitors of human protein disulfide isomerase; P07237; PDI insulin aggregation turbidity, A650, 90 min; inhibition, % at 10 µM; 350,000 compounds, 0.052% hits; AID 588391;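 active means mean inhibition across replicates of 30% or more, whatever share of single replicates reach that level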
Target sequence (P07237 whole entry, looked up): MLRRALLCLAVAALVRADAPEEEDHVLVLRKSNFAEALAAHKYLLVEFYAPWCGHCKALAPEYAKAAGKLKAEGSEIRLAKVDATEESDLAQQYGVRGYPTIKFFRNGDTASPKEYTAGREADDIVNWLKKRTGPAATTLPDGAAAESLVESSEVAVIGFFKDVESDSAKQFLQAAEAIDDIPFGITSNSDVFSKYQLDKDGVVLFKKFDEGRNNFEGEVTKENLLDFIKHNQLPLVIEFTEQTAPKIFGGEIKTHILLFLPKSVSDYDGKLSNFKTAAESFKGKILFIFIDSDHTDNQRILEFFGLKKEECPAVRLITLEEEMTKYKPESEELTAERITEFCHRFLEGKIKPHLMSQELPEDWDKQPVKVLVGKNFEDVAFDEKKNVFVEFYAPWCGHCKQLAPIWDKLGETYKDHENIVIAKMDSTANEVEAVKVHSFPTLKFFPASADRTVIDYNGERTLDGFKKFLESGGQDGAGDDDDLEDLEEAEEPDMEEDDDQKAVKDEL
Cneo AK release – Cryptococcus neoformans lysis via adenylate kinase release | C. neoformans lysis, adenylate kinase release luminescence, 4 h; normalised: neutral wells 0, clomiphene wells 100 | lysis activity, % at 15 µM | 360,000 compounds, 0.2% hits;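 active means mean lysis activity across replicates of at least 80%, whatever share of replicates individually reach that level; inactive means mean lysis activity below 80%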
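Material: C. neoformans cells | Amount: Yeast cell density of 5 × 10^6 cells/mL | Medium: Fresh YPD growth medium | Dosing: Single dose | Times: Static 4 h at 37 °C with compound, 1 h detection | Detection: AK luminescence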
DENV2 CPE rescue – DENV2-induced cell death inhibition; DENV2-infected cells, cytopathic effect rescue, plate reader; CPE inhibition, % at 9.99 µM; 350,000 compounds, 1.7% hits; in the data active means CPE inhibition above about 20%, passing the limit was not always enough; tested in BHK-21 cells;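 further: 0% = median of neutral control wells and 100% = median of positive control wells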
C2C12 statin – suppressors of simvastatin-induced myotoxicity in C2C12 myotubes; ATP luminescence, 48 h; scaled: DMSO 0, geranylgeraniol control 100; rescue of ATP level, % at 7.49 µM; 330,000 compounds, 0.78% hits; AID 602340;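 active means mean ATP rescue above about 67%, or every replicate alone reaching that limit, limit read from the data, passing the limit was not always enough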;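 further: myotubes were challenged with 10 µM simvastatin during compound exposure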
Numbers without * were called inactive; / = no result given.

SMILES	ERp5 block	CFTR F508del cor	PDI inh	Cneo AK release	DENV2 CPE rescue	C2C12 statin
O=C(C[C@@H]1C=C[C@@H](NS(=O)(=O)c2ccc(F)cc2)[C@H](CO)O1)NCc1ccncn1	-2	0	/	59	-2	-2
CC(C)C#Cc1ccc([C@@H]2[C@H]3CN(C(=O)NC4CCCCC4)CC(=O)N3[C@H]2CO)cc1	-3	1	/	/	3	/
CN1CCN(C(=O)C[C@@H]2CC[C@@H]3[C@H](COC[C@@H](O)CN3CC3CCOCC3)O2)CC1	/	1	/	2	-3	12
Cc1cc(NC(=O)Nc2cc(C)nn2-c2ccccc2)n(-c2ccccc2)n1	/	/	-2	1	/	-11
CC(C)(C)c1ccc(OCCNCc2ccccc2)cc1	-4	1	-5	-10	-5	-11
CCN1C(=O)NC2=C(C(=O)c3ccccc32)C1c1ccccc1F (stereo not given)	/	/	5	0	/	120*
CCCCCCN1C[C@H](n2cc(-c3ccc(F)cc3)nn2)[C@@H](O)C[C@@H]1c1ccccc1	3	-3	6	0	93*	3
Cc1noc(C)c1S(=O)(=O)Nc1ccc2c(c1)C(=O)N([C@@H](C)CO)C[C@H](C)[C@@H](CN(C)C(=O)Nc1ccccc1)O2	-2	3	/	2	21*	/
CCOc1c(N2CC(C)OC(C)C2)c(=O)c1=O (stereo not given)	4	-1	-3	3	-6	/
CC(C)OCCCN1CN(S(=O)(=O)c2ccc(Cl)cc2)c2nc3ccccc3nc21	-4	/	5	8	/	5
COc1cc(OC)cc(-c2c(-c3cccs3)c3cc(-c4cccc5[nH]ccc45)ccc3n2C)c1	-2	-1	-3	0	5	9
C[C@@H]1CCCCO[C@@H](CN(C)C(=O)C2CCCCC2)[C@@H](C)CN([C@@H](C)CO)C(=O)c2cc(NC(=O)c3ccncc3)ccc2O1	-3	-2	/	-1	-12	29
N#CC1(Cc2ccc(Cl)cc2)c2ccccc2C=CN1C(=O)c1ccccc1 (stereo not given)	/	/	1	4	/	7
O=C1NC[C@H](Cc2ccccc2)N(C[C@H]2CCCN2C[C@H](Cc2ccccc2)N2C[C@H](Cc3ccc(O)cc3)N(CCc3ccccc3)C(=O)C2=O)C1=O	-4	-4	42*	0	-9	5
Cc1cccc(-c2ccc([C@@H]3[C@H]4CN(S(=O)(=O)c5cccc(C)c5)CCCCN4[C@H]3CO)cc2)c1	-5	3	/	0	-2	/
C[C@H]1CCCCO[C@H](CN(C)CC2CC2)[C@@H](C)CN([C@@H](C)CO)C(=O)c2cc(NC(=O)Nc3ccccc3)ccc2O1	2	1	/	8	-2	/
Cc1cc2occ(CC(=O)NNC(=O)c3ccccc3)c2cc1C	66*	2	5	-1	10	1
C[C@@H]1CN([C@H](C)CO)C(=O)c2c(c3ccccc3n2C)-c2ccccc2CO[C@@H]1CN(C)C(=O)c1cc(Cl)cc(Cl)c1	7	2	/	/	60*	/
Cc1cc(-c2ccccc2)nc(N(C)NC(=O)C2CC2)c1S(C)(=O)=O	3	8.5*	2	-2	2	-1
C[C@@H]1CN([C@@H](C)CO)C(=O)c2cccc(NC(=O)C3CCCCC3)c2O[C@H]1CN(C)Cc1ccc2c(c1)OCO2	1	1	/	3	21*	-6
CCN1C(=O)CC(Sc2ccccc2C(=O)O)C1=O (stereo not given)	/	/	0	-1	/	159*
Cc1ccc(S(=O)(=O)N(CC(=O)NCc2ccco2)Cc2ccccc2F)cc1	/	/	-12	0	/	67*
CCCNC(=O)C[C@H]1CC[C@H]2[C@@H](COC[C@@H](O)CN2S(=O)(=O)c2ccc(Oc3ccccc3)cc2)O1	2	-1	/	90*	-5	-9
CCCN1C[C@@H](C)[C@H](OC)CN(C)C(=O)c2ccc(NC(=O)c3cccc(OC)c3)cc2OC[C@@H]1C	/	4	/	/	11	/
